{"data": "Published values gathered from unrelated publications", "organism": "Enterococcus faecalis", "note": "Protocols differ between the studies behind these lines."}
{"Structure (SMILES)": "O=C(CCCCc1ccccc1)CP(=O)(O)O", "test": "microbial growth", "system": "ATCC33186", "endpoint": "MIC", "value": "> 200 µg/mL"}
{"Structure (SMILES)": "CCCCCCCCCCCCCCCC(=O)NS(=O)(=O)OC1CCOCC1", "test": "microbial growth, broth dilution", "system": "ATCC33186", "endpoint": "MIC", "value": "25 µg/mL"}
{"Structure (SMILES)": "COc1ccc(CNO)c(C)c1", "test": "microbial growth", "system": "ATCC19433", "conditions": "8 h", "endpoint": "MIC50", "value": "< 80 µg/mL"}
{"Structure (SMILES)": "CC(C)C(C)CCCCCCCCCCCc1cc(O)cc(O)c1 (stereo not shown)", "test": "microbial growth", "system": "ATCC29212", "endpoint": "IC50", "value": "13.2 µM"}
{"Structure (SMILES)": "C=C(NC(=O)C(=C)NC(=O)c1csc(C2=N[C@@H]3c4csc(n4)[C@H]4NC(=O)c5csc(n5)[C@H]([C@](C)(O)[C@@H](C)O)NC(=O)[C@H]5CSC(=N5)/C(=C/C)NC(=O)[C@H]([C@@H](C)O)NC(=O)c5csc(n5)[C@]3(CC2)NC(=O)[C@H](C)NC(=O)C(=C)NC(=O)[C@H](C)NC(=O)[C@H]([C@@H](C)CC)N[C@@H]2C=Cc3c([C@H](C)O)cc(nc3[C@H]2O)C(=O)O[C@@H]4C)n1)C(N)=O", "test": "microbial growth", "system": "VRE", "endpoint": "MIC", "value": "0.12 µg/mL"}
{"Structure (SMILES)": "CC1(C)S[C@@H]2[C@H](NC(=O)[C@H](N)c3ccccc3)C(=O)N2[C@H]1C(=O)O", "test": "microbial growth, well diffusion", "system": "ATCC51299", "conditions": "60000 µg/mL", "endpoint": "inhibition zone", "value": "28 mm"}
{"Structure (SMILES)": "CN[C@H](CC(C)C)C(=O)N[C@H]1C(=O)N[C@@H](CC(N)=O)C(=O)N[C@H]2C(=O)N[C@H]3C(=O)N[C@H](C(=O)N[C@H](C(=O)O)c4cc(O)cc(O)c4-c4cc3ccc4O)[C@H](O)c3ccc(c(Cl)c3)Oc3cc2cc(c3O[C@@H]2O[C@H](CO)[C@@H](O)[C@H](O)[C@H]2O[C@H]2C[C@](C)(N)[C@H](O)[C@H](C)O2)Oc2ccc(cc2Cl)[C@H]1O", "test": "microbial killing", "conditions": "drug-resistant strain, clinical isolate", "endpoint": "MBC", "value": "32 µg/mL"}
{"Structure (SMILES)": "CCCCCCCCCCCCCCCC(=O)CP(=O)(O)O", "test": "microbial growth", "system": "ATCC33186", "endpoint": "MIC", "value": "12.5 µg/mL"}
{"Structure (SMILES)": "CCC(CCCCCCCCCCc1cc(O)cc(O)c1)C(C)C (stereo not shown)", "test": "microbial growth", "system": "ATCC29212", "endpoint": "IC50", "value": "9.23 µM"}
{"Structure (SMILES)": "CCCCCCCCCCCCCCCC(=O)NS(=O)(=O)Oc1ccc(OC)cc1", "test": "microbial growth", "system": "ATCC33186", "endpoint": "MIC", "value": "> 200 µg/mL"}
{"Structure (SMILES)": "CCCCCCCCCCCCCCCc1cc(O)cc(O)c1", "test": "microbial growth", "system": "ATCC29212", "endpoint": "IC50", "value": "> 200 µM"}
{"Structure (SMILES)": "CCCCCCCC/C=C\\CCCCCCCC(=O)C(F)(F)P(=O)(O)O", "test": "microbial growth", "system": "ATCC33186", "endpoint": "MIC", "value": "6.25 µg/mL"}
{"Structure (SMILES)": "CCCCCCCCCCCCCCCC(=O)NS(=O)(=O)OC1CCCCC1", "test": "microbial growth, broth dilution", "system": "ATCC33186", "endpoint": "MIC", "value": "12.5 µg/mL"}
